For series [1], the system named is Plasmodium berghei. Kind of series: Antimalarial activity against Plasmodium berghei infected in mouse assessed as change in mean survival time at 10 mg/kg (reference value: 6.2 +/- 0.5 days). Type of series: functional.
In series [2] the test system is Plasmodium berghei. Briefly: Antimalarial activity against Plasmodium berghei infected in mouse assessed as change in mean survival time at 5 mg/kg (reference value: 6.2 +/- 0.5 days). Type of series: functional.
For series [3], the system named is Plasmodium cynomolgi. Kind of series: Antimalarial activity against Plasmodium cynomolgi infected in rhesus monkey assessed as cured animal at 0.75 mg/kg qd for 7 days measured after 105 days in presence of chloroquine. Type of series: functional, organism-based. Further details: dose 0.75 mg/kg. A digest of the protocol:
(§1)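 Test compounds were given as phosphate salts, with doses expressed as free base, once daily for 7 days together with chloroquine at 2.5 mg per kg body weight. An animal was scored as cured when thick blood films stayed parasite-negative for 105 days or more after the last dose.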

Series [4] concerns Plasmodium berghei. Briefly: Antimalarial activity against Plasmodium berghei infected in mouse assessed as change in mean survival time at 40 mg/kg (reference value: 6.2 +/- 0.5 days). Type of series: functional.
Series [5] relates to Plasmodium berghei. Briefly: Antimalarial activity against Plasmodium berghei infected in mouse assessed as change in mean survival time at 80 mg/kg (reference value: 6.2 +/- 0.5 days). The class given is functional.
The test system of series [6] is Plasmodium berghei. Kind of series: Antimalarial activity against Plasmodium berghei infected in mouse assessed as change in mean survival time at 20 mg/kg (reference value: 6.2 +/- 0.5 days). The class given is functional.
The subject of series [7] is Plasmodium berghei. Kind of series: Antimalarial activity against Plasmodium berghei infected in mouse assessed as change in mean survival time at 160 mg/kg (reference value: 6.2 +/- 0.5 days). Type of series: functional.
For series [8], the system named is Plasmodium berghei. Briefly: Antimalarial activity against Plasmodium berghei infected in mouse assessed as change in mean survival time at 320 mg/kg (reference value: 6.2 +/- 0.5 days). The class given is functional.
Series [9] concerns Plasmodium berghei. Briefly: Antimalarial activity against Plasmodium berghei infected in mouse assessed as change in mean survival time at 640 mg/kg (reference value: 6.2 +/- 0.5 days). The class given is functional.
Series [10] has as its system Plasmodium cynomolgi. Briefly: Antimalarial activity against Plasmodium cynomolgi infected in rhesus monkey assessed as relapse time at 0.375 mg/kg qd for 7 days in presence of chloroquine. Type of series: functional.
Series [11] concerns Plasmodium cynomolgi. Briefly: Antimalarial activity against Plasmodium cynomolgi infected in rhesus monkey assessed as relapse time at 0.5 mg/kg qd for 7 days in presence of chloroquine. The class given is functional.
The subject of series [12] is Plasmodium cynomolgi. Kind of series: Antimalarial activity against Plasmodium cynomolgi infected in rhesus monkey assessed as cured animal at 0.5 mg/kg qd for 7 days measured after 105 days in presence of chloroquine. Type of series: functional, organism-based. Also on record: dose 0.5 mg/kg. Put shortly: as §1
The subject of series [13] is Plasmodium cynomolgi. Briefly: Antimalarial activity against Plasmodium cynomolgi infected in rhesus monkey assessed as cured animal at 0.375 mg/kg qd for 7 days measured after 105 days in presence of chloroquine. Also on record: dose 0.375 mg/kg. Type of series: functional, organism-based. Put shortly: as §1
For series [14], the system named is Plasmodium berghei. Kind of series: Antimalarial activity against Plasmodium berghei infected in mouse assessed as change in mean survival time at 1.25 mg/kg (reference value: 6.2 +/- 0.5 days). The class given is functional.
Series [15] concerns Plasmodium berghei. Kind of series: Antimalarial activity against Plasmodium berghei infected in mouse assessed as change in mean survival time at 2.5 mg/kg (reference value: 6.2 +/- 0.5 days). The class given is functional.
A further series deals with Rhesus monkey. Briefly: Toxicity in rhesus monkey at 0.375 to 0.75 mg/kg. Also on record: dose 0.375-0.75 mg/kg. The conditions noted are these: in vivo. The class given is organism-based, Macaca mulatta.
Series [16] concerns Mus musculus. Kind of series: Toxicity in mouse infected with Plasmodium berghei assessed as mortality at 320 mg/kg after 2 to 5 days. The class given is organism-based. Further details: dose 320 mg/kg. As to conditions: in vivo.
Series [17] relates to Mus musculus. Kind of series: Toxicity in mouse infected with Plasmodium berghei assessed as mortality at 160 mg/kg after 2 to 5 days. Type of series: organism-based. Further details: dose 160 mg/kg. The conditions noted are these: in vivo.
For series [18], the system named is Mus musculus. Briefly: Toxicity in mouse infected with Plasmodium berghei assessed as mortality at 640 mg/kg after 2 to 5 days. Also on record: dose 640 mg/kg. As to conditions: in vivo. The class given is organism-based.

These results are taken from ChEMBL document CHEMBL3244007, “Resolution of antimalarial agents via complex formation with alpha-(2,4,5,7-tetranitro-9-fluorenylideneaminooxy) propionic acid” (J Med Chem, 1978).

SMILES strings stand for the structures. Activity calls are given as the source filed them. No cut-off for these calls is given here.

Regarding `CCCCN(CCCC)CCC(O)c1cc2c(Cl)cc(Cl)cc2c2cc(C(F)(F)F)ccc12` (racemic) [HALOFANTRINE], the MST with Plasmodium berghei [1] came to 14.9 days; with Plasmodium berghei [2], 9.3 days.

As to `COc1cc(NC(C)CCCN)c2ncccc2c1` (single isomer, unassigned; (-)), the outcome with Plasmodium cynomolgi [3] was Active.

In the case of `Nc1nc(N)c2c(n1)CCC(S(=O)(=O)c1ccc3ccccc3c1)C2` (single isomer, unassigned; (+)), the MST is 1.7 days with Plasmodium berghei [4]; 4.5 days with Plasmodium berghei [5]; 0.3 days in the series on Plasmodium berghei [6]; 6.9 days in the series with Plasmodium berghei [7]; 9.1 days in the series with Plasmodium berghei [8].

As to `CCCCCCCN(CCCCCCC)CC(O)c1cc2ccccc2c2cc(Br)ccc12` (single isomer, unassigned; (+)), the MST in the series with Plasmodium berghei [4] (40 mg/kg) turned out to be 1.7 days; in the series with Plasmodium berghei [5] (80 mg/kg), 4.1 days; in the series with Plasmodium berghei [6], 0.5 days; in the series with Plasmodium berghei [9], 14.9 days; in the series with Plasmodium berghei [7] (160 mg/kg), 6.7 days; in the series with Plasmodium berghei [8] (320 mg/kg), 9.3 days.

Consider `CCCCN(CCCC)CC(O)c1cc(-c2ccc(C(F)(F)F)cc2)nc(-c2ccc(C(F)(F)F)cc2)c1` (racemic), for which the MST stood at 8.6 days with Plasmodium berghei [6] and 5.5 days in the series with Plasmodium berghei [1].

On to `COc1cc(NC(C)CCCN)c2ncccc2c1.O=P(O)(O)O.O=P(O)(O)O` (single isomer, unassigned; (-)) [PRIMAQUINE PHOSPHATE], for which the Time in the series with Plasmodium cynomolgi [10] is 11 days; in the series on Plasmodium cynomolgi [11] it was 16 days.

In the case of `CCCCCCCN(CCCCCCC)CC(O)c1cc2ccccc2c2cc(Br)ccc12` (stereo in doubt; (-)-3), the MST in the series with Plasmodium berghei [4] (40 mg/kg) was determined as 2.1 days; in the series on Plasmodium berghei [5] (80 mg/kg) it was 3.9 days; with Plasmodium berghei [6] it was 0.3 days; with Plasmodium berghei [9], 11.1 days; with Plasmodium berghei [7] (160 mg/kg), 5.3 days; with Plasmodium berghei [8] (320 mg/kg) it was 6.1 days.

`COc1cc(NC(C)CCCN)c2ncccc2c1` (racemic): the result in the series on Plasmodium cynomolgi [12] and in the series on Plasmodium cynomolgi [3] was Active. The result with Plasmodium cynomolgi [13] was inactive.

For the compound `Nc1nc(N)c2c(n1)CCC(S(=O)(=O)c1ccc3ccccc3c1)C2` (racemic), the MST in the series with Plasmodium berghei [14] was determined as 4.9 days; with Plasmodium berghei [15], 7.5 days; in the series with Plasmodium berghei [1], 11.9 days; with Plasmodium berghei [2] it was 10.7 days.

On to `COc1cc(NC(C)CCCN)c2ncccc2c1` (stereo in doubt; (+)-5), for which the outcome in the series with Plasmodium cynomolgi [3] was Active.

Consider `COc1cc(NC(C)CCCN)c2ncccc2c1.O=P(O)(O)O.O=P(O)(O)O` (stereo in doubt; (+)-5) [PRIMAQUINE PHOSPHATE], for which the Time in the series on Plasmodium cynomolgi [10] worked out at 10 days; in the series with Plasmodium cynomolgi [11], 28 days. Also, the Activity entry in the series with Rhesus monkey is “Toxic”.

For `Nc1nc(N)c2c(n1)CCC(S(=O)(=O)c1ccc3ccccc3c1)C2` (single isomer, unassigned; (-)), the Activity result with Mus musculus [16], in the series with Mus musculus [17] and with Mus musculus [18] was “Toxic” in each case. For the same compound, the MST was found to be 11.3 days in the series with Plasmodium berghei [6]; 1.3 days in the series with Plasmodium berghei [14]; 3.1 days in the series with Plasmodium berghei [15]; 7.1 days with Plasmodium berghei [1]; 4.9 days in the series on Plasmodium berghei [2].

Regarding `CCCCN(CCCC)CC(O)c1cc(-c2ccc(C(F)(F)F)cc2)nc(-c2ccc(C(F)(F)F)cc2)c1` (stereo in doubt; (+)-2), the MST with Plasmodium berghei [4] (40 mg/kg) worked out at 18.1 days; in the series with Plasmodium berghei [5] (80 mg/kg), 25.6 days; in the series with Plasmodium berghei [6] it was 10.7 days; in the series on Plasmodium berghei [1] it was 3.9 days.

With `CCCCN(CCCC)CCC(O)c1cc2c(Cl)cc(Cl)cc2c2cc(C(F)(F)F)ccc12` (stereo in doubt; (-)-8) [HALOFANTRINE], the MST in the series with Plasmodium berghei [4] (40 mg/kg) was determined as 12.5 days; in the series with Plasmodium berghei [5] (80 mg/kg), 13.2 days; in the series with Plasmodium berghei [6], 8.9 days; with Plasmodium berghei [14], 0.1 days; in the series on Plasmodium berghei [15], 0.3 days; with Plasmodium berghei [1] it was 5.1 days. For the same compound, the MST in the series on Plasmodium berghei [2] turned out to be 1.5 days.

For `CCCCN(CCCC)CC(O)c1cc(-c2ccc(Cl)c(Cl)c2)nc2c(Cl)cc(Cl)cc12` (single isomer, unassigned; (+)), the MST in the series with Plasmodium berghei [4] (40 mg/kg) was found to be 11.8 days; with Plasmodium berghei [6], 10 days; in the series with Plasmodium berghei [14] it was 0.5 days; in the series with Plasmodium berghei [15], 0.5 days; in the series on Plasmodium berghei [1] it was 6.9 days; with Plasmodium berghei [2], 3.5 days.

Regarding `CCCCN(CCCC)CCC(O)c1cc2c(Cl)cc(Cl)cc2c2cc(C(F)(F)F)ccc12` (stereo in doubt; (+)-8) [HALOFANTRINE], the MST in the series with Plasmodium berghei [4] (40 mg/kg) was found to be 14.5 days; in the series with Plasmodium berghei [5] (80 mg/kg) it was 16.9 days; with Plasmodium berghei [6] it was 11.1 days; with Plasmodium berghei [14] it was 0.5 days; in the series on Plasmodium berghei [15], 3.1 days; in the series with Plasmodium berghei [1], 10.3 days. Further, the MST in the series with Plasmodium berghei [2] amounted to 7.5 days.

Regarding `CCCCN(CCCC)CC(O)c1cc(-c2ccc(Cl)c(Cl)c2)nc2c(Cl)cc(Cl)cc12` (single isomer, unassigned; (-)), the MST in the series with Plasmodium berghei [4] (40 mg/kg) is 7.8 days; in the series with Plasmodium berghei [5] (80 mg/kg), 9 days; in the series with Plasmodium berghei [6], 3.8 days; in the series on Plasmodium berghei [7] it was 12.8 days.

As to `CCCCN(CCCC)CC(O)c1cc(-c2ccc(Cl)c(Cl)c2)nc2c(Cl)cc(Cl)cc12` (racemic), the MST in the series with Plasmodium berghei [4] (40 mg/kg) was determined as 11.9 days; in the series with Plasmodium berghei [5] (80 mg/kg), 22.9 days; in the series on Plasmodium berghei [6], 14.9 days; in the series on Plasmodium berghei [14], 0.3 days; in the series on Plasmodium berghei [15], 4.1 days; with Plasmodium berghei [1] it was 10.7 days. In addition, in the series with Plasmodium berghei [2], the MST amounted to 6.1 days.

On to `CCCCN(CCCC)CC(O)c1cc(-c2ccc(C(F)(F)F)cc2)nc(-c2ccc(C(F)(F)F)cc2)c1` (single isomer, unassigned; (-)), for which the MST in the series with Plasmodium berghei [4] (40 mg/kg) came to 10.5 days; in the series with Plasmodium berghei [5] (80 mg/kg), 13.1 days; in the series on Plasmodium berghei [6], 3.1 days; in the series with Plasmodium berghei [7] it was 19.9 days; in the series on Plasmodium berghei [1] it was 1.3 days.

As for `CCCCCCCN(CCCCCCC)CC(O)c1cc2ccccc2c2cc(Br)ccc12` (racemic), the MST in the series on Plasmodium berghei [4] (40 mg/kg) stood at 6.9 days; in the series on Plasmodium berghei [5] (80 mg/kg), 11.3 days; in the series with Plasmodium berghei [6], 2.9 days; in the series with Plasmodium berghei [7] (160 mg/kg) it was 15.3 days; in the series on Plasmodium berghei [8] (320 mg/kg), 25.9 days.
